Reference: ChEMBL document CHEMBL4342473, “Lead Optimization of Benzoxazolone Carboxamides as Orally Bioavailable and CNS Penetrant Acid Ceramidase Inhibitors” (J Med Chem, 2020)
Calls of active or inactive are those of the source. The calls are words filed in the database; no cut-off is given here.

Legend:
[1] = Ratio of unbound drug level in brain of C57BL/6J/129SvEV mouse model of Gaucher's disease at 90 mg/kg, ip administered once daily for 14 days measured 1 hr post-last dose to EC50 for inhibition of acid ceramidase in Krabbe's disease patient-derived primary fibroblasts; type: organism-based; conditions: in vivo
Summary of the method: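 Gaucher-model 4L;C* mice (N = 4–8, mixed sexes) got 30 or 90 mg kg–1 i.p. once daily for 14 days from postnatal day 5 and were sacrificed 1 h after the day-14 dose. Compound levels were measured in plasma and brain, and unbound brain level came from brain fraction unbound (two technical replicates). The reference EC50 was from Krabbe patient primary fibroblasts incubated 2 h across concentrations (two independent experiments, duplicates).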

[2] = target: T1, Acid ceramidase (Homo sapiens) (UniProt Q13510); experiment: Inhibition of acid ceramidase in human SH-SY5Y cells assessed as change in intracellular accumulation of SM (d18:1/16:0) up to 10 uM measured after 3 hrs by LC/MS analysis; type: cell-based
T1 sequence (whole entry): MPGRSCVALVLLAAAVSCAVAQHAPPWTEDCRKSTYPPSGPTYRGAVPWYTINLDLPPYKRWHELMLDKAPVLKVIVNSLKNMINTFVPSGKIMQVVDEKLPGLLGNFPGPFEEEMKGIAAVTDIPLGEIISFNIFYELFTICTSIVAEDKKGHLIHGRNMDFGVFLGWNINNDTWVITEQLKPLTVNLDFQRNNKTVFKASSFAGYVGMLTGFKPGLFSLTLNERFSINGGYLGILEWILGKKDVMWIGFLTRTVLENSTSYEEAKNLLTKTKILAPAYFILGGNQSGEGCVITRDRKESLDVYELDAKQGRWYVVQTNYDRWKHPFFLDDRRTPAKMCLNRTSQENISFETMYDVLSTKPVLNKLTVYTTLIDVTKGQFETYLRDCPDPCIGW
Summary of the method: (§1)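 SH-SY5Y neuroblastoma cells exposed 3 h to 1, 2.5, 5 and 10 μM; AC activity by LC/MS-based assay; ceramide species, sphingosine, SM and HexCer (d18:1/16:0) quantified by LC/MS; means ± S.E.M. of at least six determinations, experiment repeated twice.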

[3] = target: T1, Acid ceramidase (Homo sapiens); experiment: Inhibition of acid ceramidase in human SH-SY5Y cells assessed as change in intracellular accumulation of HexCer (d18:1/16:0) at 10 uM measured up to 6 hrs by LC/MS analysis; type: cell-based
Summary of the method: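 Human neuroblastoma SH-SY5Y cells incubated with compound at 10 μM for 30 min, 1 h, 3 h and 6 h; AC activity by LC/MS-based activity assay; Cer (d18:0/16:0), Cer (d18:1/16:0), sphingosine, SM (d18:1/16:0) and HexCer (d18:1/16:0) quantified by LC/MS.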

[4] = Ratio of unbound drug level in brain of twitcher mouse model of Krabbe's disease at 90 mg/kg,ip administered once daily for 20 days measured 1 hr post-last dose to EC50 for inhibition of acid ceramidase in Krabbe's disease patient-derived primary fibroblasts; type: organism-based; conditions: in vivo
Summary of the method: (§2)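 Twitcher mice (3 males + 3 females per group) got 30 or 90 mg kg–1 i.p. once daily for 20 days from postnatal day 10 and were sacrificed 1 h after the day-20 dose. Plasma and brain levels were measured, and unbound brain level came from brain fraction unbound (two technical replicates). The EC50 was from Krabbe patient primary fibroblasts exposed 2 h to a concentration series (two independent experiments, duplicates).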

[5] = target: T2, Acid ceramidase (Homo sapiens, UniProt Q13510); experiment: Time-dependent inhibition of human acid ceramidase expressed in HEK293 cells using Rbm14-12 as substrate by fluorescence assay; type: cell-based
T2 sequence (Q13510 whole entry): T1 sequence (whole entry)
Summary of the method: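 hAC-enriched lysates with fluorogenic substrate Rbm 14-12; vehicle 1% DMSO; time-dependent inhibition analysed for ki/KI and ki; two independent experiments, each in two technical replicates.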

[6] = Toxicity in C57BL/6 mouse assessed as clinical abnormalities at 20 to 120 mg/kg, ip administered for 4 days; type: organism-based; conditions: in vivo, 96 h
[7] = target: T3, Lysosomal acid glucosylceramidase (Homo sapiens) (UniProt P04062); experiment: Inhibition of human full length GCase at 1 to 10 uM using 4-MUG as fluorogenic substrate incubated for 15 mins by fluorescence based assay
T3 sequence (whole entry): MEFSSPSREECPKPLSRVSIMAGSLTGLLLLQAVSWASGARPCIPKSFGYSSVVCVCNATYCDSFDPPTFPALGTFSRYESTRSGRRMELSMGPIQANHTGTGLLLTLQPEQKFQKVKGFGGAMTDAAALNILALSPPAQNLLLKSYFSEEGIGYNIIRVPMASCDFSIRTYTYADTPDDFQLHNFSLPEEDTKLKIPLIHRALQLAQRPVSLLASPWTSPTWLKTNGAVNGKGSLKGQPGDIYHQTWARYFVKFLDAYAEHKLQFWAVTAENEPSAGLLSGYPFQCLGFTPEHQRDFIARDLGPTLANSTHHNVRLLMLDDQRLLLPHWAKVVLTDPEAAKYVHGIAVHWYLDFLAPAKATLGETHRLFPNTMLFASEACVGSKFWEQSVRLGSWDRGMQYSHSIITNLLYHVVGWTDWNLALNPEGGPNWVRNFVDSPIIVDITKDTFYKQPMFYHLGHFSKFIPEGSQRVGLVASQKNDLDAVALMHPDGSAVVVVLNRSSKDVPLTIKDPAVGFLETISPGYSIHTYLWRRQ

[8] = Unbound plasma concentration in twitcher mouse model of Krabbe's disease at 30 mg/kg, ip administered once daily for 20 days measured 1 hr post-last dose; type: ADME, organism-based; conditions: in vivo
Summary of the method: (§3)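 Twitcher mice dosed i.p. once daily for 20 days, sacrificed 1 h after last dose (day 20); drug measured in plasma and brain; unbound levels from unbound fractions (mean of two technical replicates); N = 3 males + 3 females per group.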

[9] = Unbound drug level in brain of twitcher mouse model of Krabbe's disease at 30 mg/kg,ip administered once daily for 20 days measured 1 hr post-last dose; type: ADME, organism-based; conditions: in vivo; summary of the method: as §3
[10] = target: T1, Acid ceramidase (Homo sapiens); experiment: Inhibition of acid ceramidase in human SH-SY5Y cells assessed as change in intracellular accumulation of HexCer (d18:1/16:0) up to 10 uM measured after 3 hrs by LC/MS analysis; type: cell-based; summary of the method: as §1
[11] = Ratio of unbound drug level in brain of twitcher mouse model of Krabbe's disease at 30 mg/kg,ip administered once daily for 20 days measured 1 hr post-last dose to EC50 for inhibition of acid ceramidase in Krabbe's disease patient-derived primary fibroblasts; type: organism-based; conditions: in vivo; summary of the method: as §2
[12] = target: T4, Monoglyceride lipase (Homo sapiens) (UniProt Q99685); experiment: Inhibition of recombinant human MAGL at 1 to 10 uM using 4-nitrophenylacetate as substrate preincubated for 5 mins followed by substrate addition and measured after 10 mins by colorimetric method
T4 sequence (whole entry): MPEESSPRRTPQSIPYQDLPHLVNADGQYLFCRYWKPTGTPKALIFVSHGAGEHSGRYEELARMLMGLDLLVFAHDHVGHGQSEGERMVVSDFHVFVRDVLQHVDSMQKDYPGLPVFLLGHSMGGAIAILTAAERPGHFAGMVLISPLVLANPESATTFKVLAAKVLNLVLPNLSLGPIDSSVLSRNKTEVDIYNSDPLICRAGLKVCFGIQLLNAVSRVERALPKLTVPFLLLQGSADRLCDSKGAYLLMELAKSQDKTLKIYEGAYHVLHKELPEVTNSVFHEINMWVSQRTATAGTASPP

CC(C)CNC(=O)n1c(=O)oc2cc(C3CCN(C)CC3)ccc21
Ratio [1]: 6.4
inhibition [2]: inactive
inhibition [3]: inactive
Ratio [4]: 5.2
kinact [5]: 0.15 min⁻¹
Activity [6]: Non-Toxic
inhibition [7]: inactive
Cp(f) [8]: 110 nM
Drug uptake(free) [9]: 0.8 µM
inhibition [10]: inactive
Ratio [11]: 2
inhibition [12]: inactive
